Publication PMC8635173 (Chemical Science, 2021)
Where two headings read alike, the source gives them in different places.

Experiments:
[1] = system: NCI-H460 non-small cell lung carcinoma; experiment: Anti-proliferative NBB assay; assay type: cell-based, human; details: read-out: IC50 NCI-H460; 72 h
A2780 ovarian carcinoma = experiment: Anti-proliferative NBB assay; assay type: cell-based, human; details: read-out: IC50 A2780; 72 h
[2] = system: PLC primary liver carcinoma; experiment: Anti-proliferative NBB assay; assay type: cell-based, human; details: read-out: IC50 PLC; 72 h
[3] = system: HCT116 colorectal carcinoma; experiment: Anti-proliferative NBB assay; assay type: cell-based, human; details: read-out: IC50 HCT116; 72 h
[4] = system: MDA-MB-231 triple-negative breast cancer carcinoma; experiment: Anti-proliferative NBB assay; assay type: cell-based, human; details: read-out: IC50 MDA-MB-231; 72 h
[5] = system: CCD-19Lu normal lung fibroblast; experiment: Anti-proliferative NBB assay; assay type: cell-based, human; details: read-out: IC50 CCD-19Lu; 72 h
NCI-H460 cells [6] = experiment: Cell cycle analysis by flow cytometry; assay type: cell-based, human; details: 10 µM
NCI-H460 cells [7] = experiment: γ-H2AX immunofluorescence staining; assay type: cell-based, human; details: 10 µM, 24 h post-treatment
NCI-H460 cells [8] = experiment: Annexin V-FITC/PI double staining, flow cytometry; assay type: cell-based, human; details: 20 µM, 72 h
NCI-H460 cells [9] = experiment: Lysosomal integrity; assay type: cell-based, human; details: 10 µM, 24 h
How it was run: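 NCI-H460 cells were exposed to test compound (10 μM) for 24 h and then stained. Stains were acridine orange (10 μM), LysoTracker Deep Red with MitoTracker Green (50 nM), and pepstatin A–BODIPY FL conjugate (1 μM) co-stained with LysoTracker Deep Red. Imaging was by confocal microscopy, checking vesicular staining loss and cytosolic probe leakage against vehicle.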

LC3 (LC3-II) = experiment: Immunoblotting of autophagy marker LC3; assay type: cell-based, human; details: Western blotting; 1a 0-30 µM 6 h or 10 µM 6-24 h; cisplatin 0-20 µM 6 h
NCI-H460 cells [10] = experiment: Mitochondrial depolarization assay; assay type: cell-based, human; details: 10 µM, 24 h, relative to vehicle
Aqueous solubility = assay type: physicochemical
calf thymus DNA (ctDNA) = experiment: UV-vis absorption titration with DNA; assay type: binding; details: complex 30 µM, Tris-HCl pH 7.4
[11] = system: telomeric G-quadruplex (HTelo) DNA; experiment: UV-vis absorption titration with DNA; assay type: binding; details: at λmax of 345 nm
ctDNA = experiment: DNA binding affinity by isothermal titration calorimetry; parameters: species or system calf
[12] = system: DNA duplex bearing cytosine–cytosine (CC) mismatched base pairs; experiment: DNA binding affinity by ITC
[13] = target: guanine–cytosine (GC)-rich DNA; experiment: DNA binding affinity by ITC; details: read-out: KD (GC-rich DNA), one-site binding model, pH 7.4
[14] = Particle size by nanoparticle tracking analysis; assay type: physicochemical
[15] = system: β-glucosidase (from almonds); experiment: Enzymatic cleavage of the glycosidic linkage, UPLC/MS; assay type: in vitro ADME
How it was run: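 Test compound incubated with almond β-glucosidase (0.5 U mL⁻¹) in PBS pH 5.8 at 37 °C for up to 24 h. Enzyme-free controls were run in PBS pH 5.8 and pH 7.4. Release of the deglycosylated aglycone was followed over time by UPLC/MS peak tracking (retention time and m/z).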

[16] = system: different cancer cell lines; experiment: Anti-proliferative NBB assay, summary over several cancer cell lines; assay type: cell-based, human; details: for IC50: read-out: IC50 toward different cell lines, NCI-H460 lung, PLC liver and HCT116 colorectal carcinomas
NCI-H460 cells [17] = experiment: Cellular uptake of platinum by ICP-MS; assay type: cell-based, human; details: for decrease in Pt levels in cells: 2 h treatment
[18] = Lipophilicity measurement; assay type: physicochemical; details: n-octanol / 0.9 % aqueous NaCl, 298 K
NCI-H460 cells [19] = experiment: Subcellular distribution of platinum content by ICP-MS; assay type: cell-based, human; details: 24 h treatment
[20] = system: NCI-H460 cancer cells and CCD-19Lu normal fibroblast cells; experiment: Comparative cellular uptake, cancer versus normal cells, ICP-MS; assay type: cell-based, human
[21] = system: NCI-H460 cells stably expressing mRFP-GFP-LC3; experiment: Live cell imaging of mRFP-GFP-tagged LC3; assay type: cell-based, human; details: 10 µM, 24 h
NCI-H460 cells [22] = experiment: Intracellular oxidant level; assay type: cell-based, human; details: 10 µM, 24 h
[23] = system: NCI-H460 lung cancer xenografts; experiment: In vivo anti-tumor study; parameters: species or system nude mouse; details: 1a 25 mg kg^−1 i.v., 14 days
How it was run: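 Nude mice bearing NCI-H460 xenografts were randomised into groups (n = 6). Groups received test compound (25 mg kg⁻¹) or PBS vehicle i.v. for 14 days; cisplatin (1.5 mg kg⁻¹ i.v.) on a similar regimen served as positive control. Tumour volume was tracked. Dissected tumours were weighed and examined by H&E and Ki-67 immunohistochemistry. Data are given as mean ± standard error.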

[24] = In vivo systemic toxicity; parameters: species or system nude mouse
How it was run: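 Tumour-bearing nude mice (n = 6) received test compound (25 mg kg⁻¹ i.v.) or PBS vehicle for 14 days. Body weight was tracked throughout. At day 14, major organs were harvested for H&E histology, and blood was analysed for ALT and creatinine.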

## N.N.[Cl][Pt][Cl] [Cisplatin, reference compound]
[1]
  IC50: 6.9 ± 0.5 µM
A2780 ovarian carcinoma
  IC50: 8.9 ± 0.7 µM
[2]
  IC50: 9.1 ± 1.2 µM
[3]
  IC50: 5.1 ± 0.4 µM
[4]
  IC50: 19.7 ± 1.6 µM
[5]
  IC50: 30.8 ± 4.9 µM
NCI-H460 cells [6]; 24 h, versus vehicle
  increase in G2/M populations: 53.7%
NCI-H460 cells [7]
  γ-H2AX foci in nuclei: even more markedly increased
NCI-H460 cells [8]
  late apoptosis (annexin V-positive and PI-positive): 87.2%
NCI-H460 cells [9]
  lysosomal integrity: negligible damage to the cellular lysosomes
LC3 (LC3-II)
  level of LC3-II: dose-dependent increase
NCI-H460 cells [10]
  decrease in red fluorescence of JC-1 (mitochondrial depolarization): 8.3%

## [Pt(tpy)(C?CArOGlu)](CF3SO3) [Complex 1a]
Aqueous solubility
  solubility (water): 8600 µg/mL
Calf thymus DNA (ctDNA)
  bathochromic (red) shift of lowest-energy absorption band upon addition of ctDNA: 42 nm
Calf thymus DNA (ctDNA); lowest-energy absorption band
  hypochromism upon addition of ctDNA: 16.8%
[11]
  hypochromism upon addition of HTelo DNA: 19.6%
ctDNA; 1a versus 2
  fold lower KD than 2 (ctDNA): 27.5 fold
ctDNA; read-out: KD (ctDNA), ITC, one-site binding model, pH 7.4
  Kd: 0.48 µM
[12]; 1a versus 2
  fold higher binding affinity than 2 (CC mismatched DNA): 4.3 fold
[12]; read-out: KD (CC mismatched DNA), ITC, one-site binding model, pH 7.4
  Kd: 19.6 µM
[13]
  Kd: 74.1 µM
[14]; RPMI 1640 cell culture medium containing 10% fetal bovine serum
  average hydrodynamic diameter: 87.3 ± 4.6 nm
[14]; aqueous solution containing 1% DMSO, 100 µM
  average hydrodynamic diameter: 139.6 ± 2.5 nm
[15]; buffer control without β-glu, PBS pH 5.8, 24 h
  conversion of 1a into 1d: ca. 2%
[15]; β-glu 0.5 U mL^−1, PBS pH 5.8, 37 °C, 24 h
  conversion of 1a into 1d: more than 70%
[1]
  IC50: 7.1 ± 0.3 µM
A2780 ovarian carcinoma
  IC50: 8.7 ± 0.2 µM
[2]
  IC50: 17.2 ± 1.2 µM
[3]
  IC50: 7.5 ± 0.6 µM
[4]
  IC50: 23.8 ± 5.8 µM
[5]
  IC50: > 100 µM
[16]; most of the cancer cell lines, 72 h
  fold higher anti-proliferative activity than 1b: 1.4- to 2.4 fold
[16]; 24 h post-treatment
  IC50: > 100 µM
[16]; after 48 h
  IC50: 54.6 to 74.5 µM
NCI-H460 cells [6]; 24 h, versus vehicle
  increase in G0/G1 populations: 9.3%
NCI-H460 cells [6]; 48 h compared with 24 h
  change in cell populations on prolonging treatment to 48 h: no significant increase in cell populations
NCI-H460 cells [7]
  γ-H2AX foci in nuclei: some significant fluorescent γ-H2AX foci
NCI-H460 cells [8]
  necrotic cell death (annexin V-negative and PI-positive): 91%
NCI-H460 cells [17]; 10 µM, after 24 h
  fold higher intracellular Pt level than 1b: ca. 3.2 fold
  fold higher intracellular Pt level than 1c: ~8 fold
  fold higher intracellular Pt level than 1d: ~1.6 fold
NCI-H460 cells [17]; hypertonic sucrose (450 mM)
  decrease in Pt levels in cells: 27.4%
NCI-H460 cells [17]; incubation at 4 °C
  decrease in Pt levels in cells: 77.1%
NCI-H460 cells [17]; low temperature (4 °C) or inhibition of endocytosis
  reduction in the cellular Pt level (upper figure): up to 80%
NCI-H460 cells [17]; nocodazole (50 µM)
  decrease in Pt levels in cells: 41.9%
[18]
  lipophilicity (log P): −0.88
NCI-H460 cells [19]
  Pt content in cytosolic fraction: 55%
  Pt content in mitochondrial fraction: 37%
  Pt content in nuclear fraction: 9%
[20]
  fold higher Pt accumulation in NCI-H460 than in CCD-19Lu cells: 1.9 fold
NCI-H460 cells [9]
  lysosomal integrity: disruption of lysosomes
LC3 (LC3-II)
  level of LC3-II: increased levels
[21]
  Pearson's colocalization coefficient of green and red LC3 puncta: 0.64
NCI-H460 cells [10]
  decrease in red fluorescence of JC-1 (mitochondrial depolarization): ca. 21%
NCI-H460 cells [22]
  increment in DCF fluorescence intensity versus vehicle control: ~1.2 fold
[23]
  immunohistochemical staining for Ki-67 in tumor specimens: significant reduction
[24]; 25 mg kg^−1 i.v., after 14 days, H&E
  histopathology of major organs (heart, liver, spleen, lungs and kidneys): No obvious histopathological lesion
[24]; 25 mg kg^−1 i.v., day 14
  plasma level of alanine aminotransferase (ALT): comparable to those in the vehicle control
  plasma level of creatinine (CREA): comparable to those in the vehicle control
[24]; throughout the 14-day treatment period
  death or weight loss of mice: None of the mice died or displayed any sign of weight loss
